Source: ChEMBL document CHEMBL3785055, “Arginine-linked neomycin B dimers: synthesis, rRNA binding, and resistance enzyme activity” (Medchemcomm, 2016)
Converted amounts (≈) assume the structure as drawn. The source made the active and inactive calls. The calls are words filed in the database; no cut-off is given here.

Columns and labels:
Staphylococcus aureus [1] = assay: Antibacterial activity against Staphylococcus aureus ATCC 25923 after 16 to 20 hrs by MTT assay; format: functional
Summary of the method: (§1)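 Strains grown in LB 24 h at 37 °C, 250 rpm; overnight culture diluted 1:1000, grown 4 h, diluted 1:1000 again and added to microplates. Incubation 16–20 h at 37 °C; growth read visually and with MTT (1 mg/mL).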

[2] = Activity at Eis (unknown origin) at 100 uM in presence of AcCoA by Ellmans method relative to NEO
Summary of the method: (§2)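 Acetylation followed by Ellman's method at 412 nm, 2 mM DTNB, 100 μM compound, 25 °C, triplicate, rates normalized to NEO. AcCoA 500 μM for Eis, 150 μM for AAC(3)-IV; enzyme 0.5 μM for Eis, 0.125 μM for AAC(3)-IV; 50 mM buffer.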

[3] = Activity at APH(3')-1a (unknown origin) at 100 uM in presence of […] by […] relative to NEO
[4] = test system: Staphylococcus epidermidis; assay: Antibacterial activity against Staphylococcus epidermidis ATCC 12228 after 16 to 20 hrs by MTT assay; format: functional; summary of the method: as §1
[5] = Displacement of F-NEO from Escherichia coli rRNA A-site by fluorescence assay
[6] = Displacement of F-NEO from human rRNA A-site by fluorescence assay
Escherichia coli = assay: Activity at Escherichia coli AAC(3)-4 at 100 uM in presence of AcCoA by Ellmans method relative to NEO; summary of the method: as §2
Staphylococcus aureus [7] = assay: Activity at Staphylococcus aureus APH(2'')-1a at 100 uM in presence of […] by […] relative to NEO
Bacillus cereus = assay: Antibacterial activity against Bacillus cereus ATCC 11778 after 16 to 20 hrs by MTT assay; format: functional; summary of the method: as §1
[8] = Selectivity factor, ratio of IC50 for human rRNA A-site to IC50 for Escherichia coli rRNA A-site
Summary of the method: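 Ratio from F-NEO displacement titrations, 0.002–2.0 μM compound against 0.1 μM F-NEO:A-site complex (485/535 nm). Measured IC50 stands in for the unmeasurable competition constants in Kd(human)/Kd(E. coli) = 5.75 × K(E. coli)/K(human). Buffer 10 mM HEPES, 50 mM NaCl, 0.4 mM EDTA, pH 7.0.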

[9] = test system: Mycobacterium tuberculosis; assay: Activity at Mycobacterium tuberculosis AAC(2')-1c at 100 uM in presence of AcCoA by Ellmans method relative to NEO
Summary of the method: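 N-acetylation by AAC(2')-Ic (0.125 μM enzyme) of 100 μM compound with 150 μM AcCoA and 2 mM DTNB in 100 mM buffer, 25 °C. Thiol release followed at 412 nm (ε = 14,150 M⁻¹cm⁻¹). Rates normalized to neomycin B, triplicate.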

Staphylococcus aureus [10] = assay: Activity at Staphylococcus aureus AAC(6')-1e/APH(2'')-1a in presence of AcCoA by Ellmans method relative to NEO

Structure (SMILES) | MIC (Staphylococcus aureus [1]) | Activity [2] | Activity [3] | MIC [4] | IC50 [5] | IC50 [6] | Activity (Escherichia coli) | Activity (Staphylococcus aureus [7]) | MIC (Bacillus cereus) | Ratio IC50 [8] | Activity [9] | Activity (Staphylococcus aureus [10])
N=C(N)NCCC[C@H](NC(=O)CCCCNC(=O)c1cc(-c2cn(C[C@@H]3O[C@H](O[C@H]4[C@H](O)[C@@H](N)C[C@@H](N)[C@@H]4O[C@H]4O[C@H](CN)[C@@H](O)[C@H](O)[C@H]4N)[C@@H](O)[C@H]3O[C@H]3O[C@@H](CN)[C@@H](O)[C@H](O)[C@H]3N)nn2)cc(-c2cn(C[C@H]3O[C@@H](O[C@@H]4[C@@H](O)[C@H](N)C[C@H](N)[C@H]4O[C@@H]4O[C@@H](CN)[C@H](O)[C@@H](O)[C@@H]4N)[C@H](O)[C@@H]3O[C@@H]3O[C@H](CN)[C@H](O)[C@@H](O)[C@@H]3N)nn2)c1)C(N)=O (stereo in doubt) | > 50 µM | inactive | inactive | > 50 µM | 52 µM | 70 µM | Active | inactive | 3 µM (≈ 5.11 µg/mL) | 7.4 | inactive | inactive
N=C(N)NCCC[C@H](NC(=O)CCNC(=O)c1cc(-c2cn(C[C@@H]3O[C@H](O[C@H]4[C@H](O)[C@@H](N)C[C@@H](N)[C@@H]4O[C@H]4O[C@H](CN)[C@@H](O)[C@H](O)[C@H]4N)[C@@H](O)[C@H]3O[C@H]3O[C@@H](CN)[C@@H](O)[C@H](O)[C@H]3N)nn2)cc(-c2cn(C[C@H]3O[C@@H](O[C@@H]4[C@@H](O)[C@H](N)C[C@H](N)[C@H]4O[C@@H]4O[C@@H](CN)[C@H](O)[C@@H](O)[C@@H]4N)[C@H](O)[C@@H]3O[C@@H]3O[C@H](CN)[C@H](O)[C@@H](O)[C@@H]3N)nn2)c1)C(N)=O (stereo in doubt) | 50 µM (≈ 83.8 µg/mL) | inactive | inactive | 50 µM (≈ 83.8 µg/mL) | 70 µM | 58 µM | Active | inactive | 0.8 µM (≈ 1.34 µg/mL) | 4.7 | inactive | inactive
N=C(N)NCCC[C@H](NC(=O)CCCCCNC(=O)c1cc(-c2cn(C[C@@H]3O[C@H](O[C@H]4[C@H](O)[C@@H](N)C[C@@H](N)[C@@H]4O[C@H]4O[C@H](CN)[C@@H](O)[C@H](O)[C@H]4N)[C@@H](O)[C@H]3O[C@H]3O[C@@H](CN)[C@@H](O)[C@H](O)[C@H]3N)nn2)cc(-c2cn(C[C@H]3O[C@@H](O[C@@H]4[C@@H](O)[C@H](N)C[C@H](N)[C@H]4O[C@@H]4O[C@@H](CN)[C@H](O)[C@@H](O)[C@@H]4N)[C@H](O)[C@@H]3O[C@@H]3O[C@H](CN)[C@H](O)[C@@H](O)[C@@H]3N)nn2)c1)C(N)=O (stereo in doubt) | > 50 µM | inactive | inactive | > 50 µM | 54 µM | 68 µM | Active | inactive | 1.6 µM (≈ 2.75 µg/mL) | 7.2 | inactive | inactive
N=C(N)NCCC[C@@H](NC(=O)CCCNC(=O)c1cc(-c2cn(C[C@@H]3O[C@H](O[C@@H]4[C@@H](O)[C@H](N)C[C@H](N)[C@H]4O[C@@H]4O[C@@H](CN)[C@H](O)[C@@H](O)[C@@H]4N)[C@@H](O)[C@H]3O[C@@H]3O[C@H](CN)[C@H](O)[C@@H](O)[C@@H]3N)nn2)cc(-c2cn(C[C@H]3O[C@@H](O[C@@H]4[C@@H](O)[C@H](N)C[C@H](N)[C@H]4O[C@@H]4O[C@@H](CN)[C@H](O)[C@@H](O)[C@@H]4N)[C@H](O)[C@@H]3O[C@@H]3O[C@H](CN)[C@H](O)[C@@H](O)[C@@H]3N)nn2)c1)C(N)=O (stereo in doubt) | > 50 µM | inactive | inactive | > 50 µM | 56 µM | 52 µM | Active | inactive | 1.6 µM (≈ 2.7 µg/mL) | 5.3 | inactive | inactive
